ChEMBL document CHEMBL1149869, “Antifungal and antimycobacterial activity of 1-(3,5-diaryl-4,5-dihydro-1H-pyrazol-4-yl)-1H-imidazole derivatives” (2008)
≈ marks a conversion by molar mass, not a printed value.

How the values were obtained:
Type in all cases: functional
[1] = test system: Mycobacterium tuberculosis; test: Antitubercular activity against Mycobacterium tuberculosis H37Rv micro-dilution Resazurin assay
Outline: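 Microdilution Resazurin assay (MRA) run for 1 week against reference strain M. tuberculosis H37Rv. Compound stocks were 2 mg/mL in DMSO, with DMSO tested up to 2% (v/v). MIC was the lowest concentration preventing the blue-to-pink Resazurin colour change, read visually twice in duplicate experiments. Viable counts on agar from control and test wells.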

[2] = test system: Candida albicans; test: Antifungal activity against Candida albicans 685 after 48 hrs
Outline: (§1)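 Clinical isolate C. albicans 685 tested by NCCLS (1997) reference broth method; compound stocks 2 mg/mL in DMSO; miconazole and amphotericin B as standards; MIC read after 24 and 48 h incubation, each determined twice in duplicate experiments.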

[3] = test system: Candida albicans; test: Antifungal activity against Candida albicans 685 after 24 hrs; outline: as §1

| Compound | MIC [1] | MIC [2] | MIC [3] |
| --- | --- | --- | --- |
| Clc1ccc(C2=NN[C@H](c3ccc(Cl)cc3)[C@H]2n2ccnc2)cc1 (racemic) | 8 µg/mL (≈ 22.4 µM) | 16 µg/mL (≈ 44.8 µM) | 4 µg/mL (≈ 11.2 µM) |
| Brc1ccc(C2=NN[C@H](c3ccc(Br)cc3)[C@H]2n2ccnc2)cc1 (racemic) | 8 µg/mL (≈ 17.9 µM) | 8 µg/mL (≈ 17.9 µM) | 4 µg/mL (≈ 8.97 µM) |
| Cc1ccc(C2=NN(C)[C@H](c3ccc(C)cc3)[C@@H]2n2ccnc2)cc1 (racemic) | 16 µg/mL (≈ 48.4 µM) | 64 µg/mL (≈ 194 µM) | 4 µg/mL (≈ 12.1 µM) |
| C[C@@H]1[C@H](O)[C@@H](C)/C=C/C=C/C=C/C=C/C=C/C=C/C=C/[C@H](O[C@@H]2O[C@H](C)[C@@H](O)[C@H](N)[C@@H]2O)C[C@@H]2O[C@](O)(C[C@@H](O)C[C@@H](O)[C@H](O)CC[C@@H](O)C[C@@H](O)CC(=O)O[C@H]1C)C[C@H](O)[C@H]2C(=O)O [AMPHOTERICIN B] |  | 1 µg/mL (≈ 1.08 µM) | 1 µg/mL (≈ 1.08 µM) |
| Brc1ccc(C2=NN(c3ccccc3)[C@H](c3ccc(Br)cc3)[C@H]2n2ccnc2)cc1 (racemic) | 8 µg/mL (≈ 15.3 µM) | 64 µg/mL (≈ 123 µM) | 1 µg/mL (≈ 1.91 µM) |
| c1ccc(C2=NN[C@H](c3ccccc3)[C@H]2n2ccnc2)cc1 (racemic) | 16 µg/mL (≈ 55.5 µM) | > 64 µg/mL | 16 µg/mL (≈ 55.5 µM) |
| c1ccc(C2=NN(c3ccccc3)[C@H](c3ccccc3)[C@H]2n2ccnc2)cc1 (racemic) | 8 µg/mL (≈ 22 µM) | 1 µg/mL (≈ 2.74 µM) | 0.06 µg/mL (≈ 0.165 µM) |
| Cc1ccc(C2=NN(c3ccccc3)[C@H](c3ccc(C)cc3)[C@H]2n2ccnc2)cc1 (racemic) | 4 µg/mL (≈ 10.2 µM) | 64 µg/mL (≈ 163 µM) | 8 µg/mL (≈ 20.4 µM) |
| Clc1ccc(C2=NN(c3ccccc3)[C@H](c3ccc(Cl)cc3Cl)[C@H]2n2ccnc2)c(Cl)c1 (racemic) | 4 µg/mL (≈ 7.96 µM) | > 64 µg/mL | 2 µg/mL (≈ 3.98 µM) |
| CN1N=C(c2ccccc2)[C@@H](n2ccnc2)[C@H]1c1ccccc1 (racemic) | 8 µg/mL (≈ 26.5 µM) | 64 µg/mL (≈ 212 µM) | 1 µg/mL (≈ 3.31 µM) |
| Fc1ccc(N2N=C(c3ccc(Br)cc3)[C@H](n3ccnc3)[C@H]2c2ccc(Br)cc2)cc1 (racemic) | 4 µg/mL (≈ 7.4 µM) | > 64 µg/mL | 8 µg/mL (≈ 14.8 µM) |
| NNC(=O)c1ccncc1 [ISONIAZID] | 0.5 µg/mL (≈ 3.65 µM) |  |  |
| CN1N=C(c2ccc(Cl)cc2)[C@@H](n2ccnc2)[C@H]1c1ccc(Cl)cc1 (racemic) | 8 µg/mL (≈ 21.5 µM) | 0.06 µg/mL (≈ 0.162 µM) | 0.06 µg/mL (≈ 0.162 µM) |
| Fc1ccc(N2N=C(c3ccccc3)[C@H](n3ccnc3)[C@H]2c2ccccc2)cc1 (racemic) | 8 µg/mL (≈ 20.9 µM) | 1 µg/mL (≈ 2.61 µM) | 0.06 µg/mL (≈ 0.157 µM) |
| Fc1ccc(N2N=C(c3ccc(Cl)cc3)[C@H](n3ccnc3)[C@H]2c2ccc(Cl)cc2)cc1 (racemic) | 4 µg/mL (≈ 8.86 µM) | > 64 µg/mL | 2 µg/mL (≈ 4.43 µM) |
| CN1N=C(c2ccc(Cl)cc2Cl)[C@@H](n2ccnc2)[C@H]1c1ccc(Cl)cc1Cl (racemic) | 16 µg/mL (≈ 36.4 µM) | 32 µg/mL (≈ 72.7 µM) | 0.12 µg/mL (≈ 0.273 µM) |
| Cc1ccc(C2=NN(c3ccc(F)cc3)[C@H](c3ccc(C)cc3)[C@H]2n2ccnc2)cc1 (racemic) | 4 µg/mL (≈ 9.74 µM) | 64 µg/mL (≈ 156 µM) | 64 µg/mL (≈ 156 µM) |
| Cc1ccc(C2=NN[C@@H](c3ccc(C)cc3)[C@@H]2n2ccnc2)cc1 (racemic) | 16 µg/mL (≈ 50.6 µM) | 64 µg/mL (≈ 202 µM) | 8 µg/mL (≈ 25.3 µM) |
| Clc1ccc(C2=NN(c3ccccc3)[C@H](c3ccc(Cl)cc3)[C@H]2n2ccnc2)cc1 (racemic) | 4 µg/mL (≈ 9.23 µM) | 64 µg/mL (≈ 148 µM) | 2 µg/mL (≈ 4.62 µM) |
| CN1N=C(c2ccc(Br)cc2)[C@@H](n2ccnc2)[C@H]1c1ccc(Br)cc1 (racemic) | 8 µg/mL (≈ 17.4 µM) | 0.06 µg/mL (≈ 0.13 µM) | 0.06 µg/mL (≈ 0.13 µM) |
| Clc1ccc(COC(Cn2ccnc2)c2ccc(Cl)cc2Cl)c(Cl)c1 (stereo not given) [MICONAZOLE] |  | 0.12 µg/mL (≈ 0.288 µM) | 0.06 µg/mL (≈ 0.144 µM) |
| Clc1ccc(C2=NN[C@H](c3ccc(Cl)cc3Cl)[C@H]2n2ccnc2)c(Cl)c1 (racemic) | 8 µg/mL (≈ 18.8 µM) | 64 µg/mL (≈ 150 µM) | 8 µg/mL (≈ 18.8 µM) |
| Fc1ccc(N2N=C(c3ccc(Cl)cc3Cl)[C@@H](n3ccnc3)[C@@H]2c2ccc(Cl)cc2Cl)cc1 (racemic) | 16 µg/mL (≈ 30.8 µM) | > 64 µg/mL | 1 µg/mL (≈ 1.92 µM) |
